According to ChEMBL document CHEMBL1909507, “Substituted phenyl 4-(2-oxoimidazolidin-1-yl)benzenesulfonamides as antimitotics. Antiproliferative, antiangiogenic and antitumoral activity, and quantitative structure-activity relationships” (Eur J Med Chem, 2011):
pIC50: −log10 of the molar value. The source made the active and inactive calls. The calls are words filed in the database; no cut-off is given here.

Experiments:
MCF7 = assay: Antiproliferative activity against human MCF7 cells after 48 hrs by SRB assay; type: functional, cell-based; conditions: MCF7, 48 h
Procedure, shortened: (§1)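 Adherent cells were seeded per line (e.g. HT-29 5000, M21 3500, MCF7 7500, CHO and CHO-VV 3-2 and CHO-TAX 5-6 1000 cells/well) and grown 24 h at 37 °C, 5% CO₂. DMSO-solubilized drug was diluted in medium and added at 1000–0.98 nM for 48 h. Cells were fixed with cold 10% TCA and stained with 0.1% sulforhodamine B, with absorbance read at 530–565 nm.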

[1] = Antiproliferative activity against mouse P388D1 after 48 hrs by SRB assay; conditions: P388D1, 48 h
M21 [2] = assay: Disruption of cytoskeleton microtubule structure of human M21 cells at 5 times IC50 after 16 hrs by indirect immunofluorescence assay; type: functional, cell-based
Procedure, shortened: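 Cells were fixed in 3.7% formaldehyde, permeabilized with saponin, and stained with anti-β-tubulin TUB 2.1, Alexa-488 anti-mouse secondary and DAPI. Fluorescence microscopy was used for imaging.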

CHO-VV 3-2 [3] = assay: Antiproliferative activity against colchicine and vinblastine-resistant CHO-VV 3-2 cells after 48 hrs by SRB assay; type: functional, cell-based; conditions: Cricetulus griseus, CHO-VV 3-2, 48 h; procedure, shortened: as §1
MDA-MB-231 [4] = assay: Displacement of N,N'-ethylenebis(iodoacetamide) from beta-tubulin colchicine-binding site in human MDA-MB-231 cells at 1000 times IC50 preincubated for 2 hrs before N,N'-ethylenebis(iodoacetamide) addition measured after 1.5 hrs by chemiluminescence assay; type: cell-based
Procedure, shortened: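 EBI (100, final) was added for 1.5 h at 37 °C with drug present; control was 0.5% DMSO. Sonicated lysates (20 µg protein) were run on 10% SDS-PAGE and blotted with anti-β-tubulin TUB 2.1. The β-tubulin–EBI adduct was scored by ECL.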

K562 = assay: Antiproliferative activity against human K562 after 48 hrs by SRB assay; type: functional, cell-based; conditions: K562, 48 h
M21 [5] = assay: Cell cycle arrest in human M21 cells assessed as accumulation at G0/G1 phase at 5 times IC50 after 24 hrs using propidium iodide staining by flow cytometric analysis (reference value: 61%); type: functional
Procedure, shortened: (§2)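 Cells were trypsinized, fixed in ice-cold ethanol, treated with RNase, and stained with propidium iodide (1 mg/mL stock) for 1 h on ice. Cell-cycle distribution was measured by flow cytometry.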

[6] = Antiproliferative activity against mouse B16F0 after 48 hrs by SRB assay
M21 [7] = assay: Cell cycle arrest in human M21 cells assessed as accumulation at G2/M phase at 5 times IC50 after 24 hrs using propidium iodide staining by flow cytometric analysis (reference value: 9%); type: functional; procedure, shortened: as §2
CHO-TAX 5-6 [8] = assay: Antiproliferative activity against paclitaxel-resistant CHO-TAX 5-6 cells after 48 hrs by SRB assay; type: functional, cell-based; conditions: Cricetulus griseus, CHO-TAX 5-6, 48 h; procedure, shortened: as §1
CHO-TAX 5-6 [9] = assay: Ratio of IC50 for paclitaxel-resistant CHO-TAX 5-6 cells to IC50 for CHO cells; type: functional, Cricetulus griseus
Procedure, shortened: (§3)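 Each ratio is the IC50 in the resistant line divided by the IC50 in its parental line (CHO for CHO-TAX 5-6 and CHO-VV 3-2; CEM for CEM-VLB).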

[10] = Toxicity against fertilized chicken embryo assessed as mortality at 3 ug, iv by CAM assay; type: organism-based, Gallus gallus; conditions: in vivo, read-out: Activity
Procedure, shortened: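 HT-1080 fibrosarcoma cells (3.5 × 10⁵ cells/egg) grafted onto the chorioallantoic membrane of fertilized chicken eggs (10 days preincubation). On day 11, drug in DMSO diluted into excipient (ethanol:cremophor:PBS 6.25:6.25:87.5) given iv at 3 µg per egg. Chick mortality recorded over 7-day tumor growth period. Untreated eggs as negative controls and for normalization. Cumulative results from two independent experiments, 10–12 eggs each.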

HT-1080 [11] = assay: Antitumor activity against human HT1080 cells xenografted in chicken chorioallantoic membrane assessed as inhibition of tumor growth at 3 ug, iv measured on day 17 by CAM assay; type: functional
Procedure, shortened: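 Fertilized chicken eggs were incubated 10 days, then 3.5 × 10⁵ HT-1080 cells/egg were applied to the exposed chorioallantoic membrane. On day 11, drug was given iv in DMSO diluted in excipient (ethanol:cremophor:PBS 6.25:6.25:87.5). Read-out was tumor wet weight as % of untreated eggs, plus chick mortality. Data were pooled from two independent experiments of 10–12 eggs each.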

CHO = assay: Antiproliferative activity against Chinese hamster CHO after 48 hrs by SRB assay; conditions: Cricetulus griseus
M21 [12] = assay: Cell cycle arrest in human M21 cells assessed as accumulation at S phase at 5 times IC50 after 24 hrs using propidium iodide staining by flow cytometric analysis (reference value: 30%); type: functional; procedure, shortened: as §2
MDA-MB-231 [13] = assay: Antiproliferative activity against human MDA-MB-231 after 48 hrs by SRB assay; type: functional, cell-based; conditions: MDA-MB-231, 48 h
M21 [14] = assay: Antiproliferative activity against human M21 cells after 48 hrs by SRB assay; type: functional, cell-based; conditions: M21, 48 h; procedure, shortened: as §1
DU-145 = assay: Antiproliferative activity against human DU145 after 48 hrs by SRB assay; type: functional, cell-based; conditions: DU-145, 48 h
L1210 = assay: Antiproliferative activity against mouse L1210 after 48 hrs by SRB assay; type: functional, cell-based; conditions: L1210, 48 h
CCRF-CEM [15] = assay: Ratio of IC50 for human multidrug-resistant CEM/VLB cells to IC50 for human CEM cells; type: functional; procedure, shortened: as §3
HT-1080 [16] = assay: Antiproliferative activity against human HT1080 after 48 hrs by SRB assay; type: functional, cell-based; conditions: HT-1080, 48 h; procedure, shortened: as §1
CHO-VV 3-2 [17] = assay: Ratio of IC50 for colchicine and vinblastine-resistant CHO-VV 3-2 cells to IC50 for CHO cells; type: functional, Cricetulus griseus; procedure, shortened: as §3
SK-OV-3 = assay: Antiproliferative activity against human SKOV3 after 48 hrs by SRB assay; type: functional, cell-based; conditions: SK-OV-3, 48 h; procedure, shortened: as §1
CCRF-CEM [18] = assay: Antiproliferative activity against human CEM after 48 hrs by SRB assay; type: functional, cell-based
HT-29 = assay: Antiproliferative activity against human HT-29 cells after 48 hrs by SRB assay; type: functional, cell-based; conditions: HT-29, 48 h; procedure, shortened: as §1
[19] = Antiproliferative activity against human multidrug-resistant CEM/VLB cells after 48 hrs by SRB assay; type: functional

Compound | pIC50 (MCF7) | pIC50 [1] | Activity (M21 [2]) | pIC50 (CHO-VV 3-2 [3]) | Activity (MDA-MB-231 [4]) | pIC50 (K562) | Activity (M21 [5]) [%] | pIC50 [6] | Activity (M21 [7]) [%] | pIC50 (CHO-TAX 5-6 [8]) | Ratio IC50 (CHO-TAX 5-6 [9]) | mortality [10] [%] | pIC50 (CHO) | Activity (M21 [12]) [%] | pIC50 (MDA-MB-231 [13]) | pIC50 (M21 [14]) | pIC50 (DU-145) | pIC50 (L1210) | Ratio IC50 (CCRF-CEM [15]) | pIC50 (HT-1080 [16]) | further results
Cc1cccc(NS(=O)(=O)c2ccc(N3CCNC3=O)cc2)c1 | 6.72 | 6.60 | Active | 6.55 | Active | 6.70 | 1 | 6.54 | 83 | 6.82 | 0.65 | 8 | 6.64 | 16 | 5.90 | 7.16 | 6.24 | 6.74 | 1.9 | 6.68 | inhibition (HT-1080 [11]): inactive; Ratio IC50 (CHO-VV 3-2 [17]): 1.2; pIC50 (SK-OV-3): 6.70; pIC50 (CCRF-CEM [18]): 6.70; pIC50 (HT-29): 6.96; pIC50 [19]: 6.43
COc1cc(NS(=O)(=O)c2ccc(N3CCNC3=O)cc2)cc(OC)c1 | 6.77 | 6.70 | Active | 6.16 | Active | 6.96 | 13 | 6.55 | 59 | 6.66 | 0.67 | 13 | 6.48 | 28 | 6.47 | 7.22 | 6.15 | 6.96 | 5.9 | 6.82 | growth inhibition (GI) (HT-1080 [11]): 31%; Ratio IC50 (CHO-VV 3-2 [17]): 2.1; pIC50 (SK-OV-3): 6.77; pIC50 (CCRF-CEM [18]): 6.77; pIC50 (HT-29): 7.11; pIC50 [19]: 6.00
O=C1NCCN1c1ccc(S(=O)(=O)Nc2cccc(Br)c2)cc1 | 7.00 | 7.05 | Active | 6.57 | Active | 7.06 | 2 | 6.57 | 78 | 7.12 | 0.3 | 24 | 6.60 | 20 | 6.54 | 7.23 | 6.47 | 7.00 | 2.3 | 6.77 | growth inhibition (GI) (HT-1080 [11]): 19%; Ratio IC50 (CHO-VV 3-2 [17]): 1.1; pIC50 (SK-OV-3): 6.77; pIC50 (CCRF-CEM [18]): 6.96; pIC50 (HT-29): 7.11; pIC50 [19]: 6.60
Cc1cc(C)cc(NS(=O)(=O)c2ccc(N3CCNC3=O)cc2)c1 | 7.00 | 6.68 | Active | 6.60 | Active | 6.96 | 1 | 6.59 | 78 | 6.92 | 0.57 | 8 | 6.68 | 21 | 5.91 | 7.20 | 6.37 | 6.96 | 2.4 | 6.82 | inhibition (HT-1080 [11]): inactive; Ratio IC50 (CHO-VV 3-2 [17]): 1.2; pIC50 (SK-OV-3): 6.72; pIC50 (CCRF-CEM [18]): 6.77; pIC50 (HT-29): 7.09; pIC50 [19]: 6.40
